In ChEMBL document CHEMBL2413051, “Antibacterial activity of quinoxalines, quinazolines, and 1,5-naphthyridines” (2013):
In brackets after ≈: the same amount, converted by molar mass. Activity calls are given as the source filed them. No cut-off for these calls is given here.

Legend:
[1] = molecular target: T1, Cell division protein FtsZ (Staphylococcus aureus) (UniProt P0A031); assay: Stimulation of purified Staphylococcus aureus FtsZ polymerization at 40 ug/ml by microtiter plate based light-scattering assay in presence of 10 mM depolymerizing agent GDP
T1 sequence (whole entry): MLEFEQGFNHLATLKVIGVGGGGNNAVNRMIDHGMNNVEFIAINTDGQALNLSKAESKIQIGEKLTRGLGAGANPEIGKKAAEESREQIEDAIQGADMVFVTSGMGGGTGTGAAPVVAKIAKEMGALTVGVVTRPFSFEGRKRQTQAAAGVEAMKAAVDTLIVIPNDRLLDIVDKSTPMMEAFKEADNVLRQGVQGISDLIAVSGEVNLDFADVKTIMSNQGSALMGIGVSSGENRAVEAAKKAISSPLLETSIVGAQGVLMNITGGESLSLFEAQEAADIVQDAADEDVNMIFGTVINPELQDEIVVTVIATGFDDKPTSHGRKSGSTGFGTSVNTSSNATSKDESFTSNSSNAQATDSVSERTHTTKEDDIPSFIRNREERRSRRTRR

Enterococcus faecalis [2] = assay: microbe, parasite or virus in culture; type: functional; settings: ATCC 51575
Staphylococcus aureus [3] = assay: microbe, parasite or virus in culture; type: functional; settings: 8325-4
Staphylococcus aureus [4] = assay: microbe, parasite or virus in culture; type: functional; settings: ATCC 33591
Enterococcus faecalis [5] = assay: microbe, parasite or virus in culture; type: functional; settings: ATCC 19433
Staphylococcus aureus [6] = assay: Bactericidal activity against methicillin-sensitive Staphylococcus aureus 8325-4; type: functional
In short: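 MBC against MSSA strain 8325-4, determined per a previously described method; paired MIC by CLSI broth microdilution, MIC being lowest concentration giving ≥90% growth inhibition.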

Staphylococcus aureus [7] = assay: Bactericidal activity against methicillin-resistant Staphylococcus aureus ATCC 33591; type: functional
[8] = molecular target: T1, Cell division protein FtsZ (Staphylococcus aureus); assay: Stimulation of purified Staphylococcus aureus FtsZ polymerization at 80 ug/ml by microtiter plate based light-scattering assay
Staphylococcus aureus [9] = assay: Ratio of MBC to MIC for methicillin-sensitive Staphylococcus aureus 8325-4; type: functional
Enterococcus faecalis [10] = assay: Ratio of MBC to MIC for vancomycin-resistant Enterococcus faecalis ATCC 51575; type: functional
In short: (§1)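 Ratio of MBC to MIC, both in µg/mL. MIC was found by CLSI broth microdilution as the lowest concentration giving ≥90% growth inhibition. MBC was found by a previously described method. Per CLSI, a ratio of 1–2 is read as bactericidal and ≥8 as bacteriostatic.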

Enterococcus faecalis [11] = assay: Bactericidal activity against vancomycin-resistant Enterococcus faecalis ATCC 51575; type: functional
Staphylococcus aureus [12] = assay: Ratio of MBC to MIC for methicillin-resistant Staphylococcus aureus ATCC 33591; type: functional; in short: as §1
[13] = molecular target: T1, Cell division protein FtsZ (Staphylococcus aureus); assay: Stimulation of purified Staphylococcus aureus FtsZ polymerization at 40 ug/ml by microtiter plate based light-scattering assay

Row | Structure (SMILES) | Activity [1] | MIC (Enterococcus faecalis [2]) [µg/mL] | MIC (Staphylococcus aureus [3]) [µg/mL] | MIC (Staphylococcus aureus [4]) [µg/mL] | MIC (Enterococcus faecalis [5]) [µg/mL] | MBC (Staphylococcus aureus [6]) [µg/mL] | MBC (Staphylococcus aureus [7]) [µg/mL] | Activity [8] | Ratio (Staphylococcus aureus [9]) | Ratio (Enterococcus faecalis [10]) | MBC (Enterococcus faecalis [11]) [µg/mL] | Ratio (Staphylococcus aureus [12]) | Activity [13]
1 | C[n+]1cc(-c2cc(C(=O)NCCO)cc(-c3ccc(C(C)(C)C)cc3)c2)nc2ccccc21.[I-] | Active | 8 | 4 | 4 | 8 |  |  |  |  |  |  |  | 
2 | C[n+]1cc(-c2cc(C(N)=O)cc(-c3ccc(C(C)(C)C)cc3)c2)nc2ccccc21.[I-] | Active | 4 | 2 | 2 | 4 |  |  |  |  |  |  |  | 
3 | CC(C)(C)c1ccc(-c2cc(C(=O)NCCN)cc(-c3cnc4ccccc4n3)c2)cc1 | Active | 8 (≈ 18.8 µM) | 4 (≈ 9.42 µM) | 4 (≈ 9.42 µM) | 8 (≈ 18.8 µM) |  |  |  |  |  |  |  | 
4 | CN[C@H](CC(C)C)C(=O)N[C@H]1C(=O)N[C@@H](CC(N)=O)C(=O)N[C@H]2C(=O)N[C@H]3C(=O)N[C@H](C(=O)N[C@H](C(=O)O)c4cc(O)cc(O)c4-c4cc3ccc4O)[C@H](O)c3ccc(c(Cl)c3)Oc3cc2cc(c3O[C@@H]2O[C@H](CO)[C@@H](O)[C@H](O)[C@H]2O[C@H]2C[C@](C)(N)[C@H](O)[C@H](C)O2)Oc2ccc(cc2Cl)[C@H]1O [VANCOMYCIN] |  | > 64 |  |  | 1 (≈ 0.69 µM) | 1 (≈ 0.69 µM) | 4 (≈ 2.76 µM) |  |  |  |  |  | 
5 | CC(C)(C)c1ccc(-c2ccnc3c(CN)ccnc23)cc1 | Active | > 64 | > 64 | > 64 | > 64 |  |  |  |  |  |  |  | 
6 | C[n+]1ccnc2ccccc21.[I-] | Active | > 64 | 32 | > 64 | > 64 |  |  |  |  |  |  |  | 
7 | c1ccc(-c2cccc(-c3cnc4ccccc4n3)c2)cc1 | Active | > 64 | > 64 | > 64 | > 64 |  |  |  |  |  |  |  | 
8 | C[n+]1cc(-c2ccccc2)nc2ccccc21.[I-] | Active | > 64 | 4 | 8 | 32 |  |  |  |  |  |  |  | 
9 | Fc1cccc(-c2cnc3ccccc3n2)c1 | Active | > 64 | > 64 | > 64 | > 64 |  |  |  |  |  |  |  | 
10 | COC(=O)c1cc(-c2ccc(C(C)(C)C)cc2)cc(-c2cnc3ccccc3n2)c1 | Active | > 64 | > 64 | > 64 | > 64 |  |  |  |  |  |  |  | 
11 | CC(C)(C)c1ccc(-c2ccnc3c(CNC(=N)N)ccnc23)cc1 | Active | 64 (≈ 192 µM) | 8 (≈ 24 µM) | 8 (≈ 24 µM) | 32 (≈ 96 µM) | 8 (≈ 24 µM) | 16 (≈ 48 µM) | Active | 1 | 1 | 64 (≈ 192 µM) | 2 | 
12 | CC(C)(C)c1ccc(-c2cnc3ccccc3n2)cc1 | Active | > 64 | > 64 | > 64 | > 64 |  |  |  |  |  |  |  | 
13 | CC(=N)NCc1cccc2c(-c3ccc(C(C)(C)C)cc3)ncnc12 | Active | 64 (≈ 193 µM) | 32 (≈ 96.3 µM) | 64 (≈ 193 µM) | 64 (≈ 193 µM) |  |  |  |  |  |  |  | 
14 | C[n+]1cc(-c2cccc(C(C)(C)C)c2)nc2ccccc21.[I-] | Active | 16 | 2 | 2 | 8 | 16 | 16 |  | 8 | 4 | 64 |  | inactive
15 | CCC[C@@H]1C[C@@H](C(=O)N[C@@H]([C@H]2O[C@H](SC)[C@H](O)[C@@H](O)[C@H]2O)[C@H](C)Cl)N(C)C1 [CLINDAMYCIN] |  | > 64 | 0.03 (≈ 0.0706 µM) | > 64 | 2 (≈ 4.71 µM) |  |  |  |  |  |  |  | 
16 | C[n+]1cc(-c2ccc(C(C)(C)C)cc2)nc2ccccc21.[I-] | Active | 16 | 0.5 | 1 | 16 | 8 | 16 |  | 16 | 4 | 64 |  | 
